These results are taken from ChEMBL document CHEMBL3102735, “Enhancing the pharmacodynamic profile of a class of selective COX-2 inhibiting nitric oxide donors” (Bioorg Med Chem, 2014).

For orientation: solubility means the dissolved amount per volume that the medium holds. A high value points to a readily soluble substance. What is called inhibition is the change of the read-out against control, counted positive when it falls. One may read the clearance as the volume of plasma or blood freed of the substance per unit of time. Higher therefore signals efficient removal.

≈ marks a conversion by molar mass, not a printed value.

Series [1] in a line: Solubility of the compound in simulated gastric fluid at pH 1.5 after 90 mins by HPLC analysis. Type of series: ADME. The method in brief: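 DMSO stock (20 mM) diluted 2 µL into 198 µL PBS 0.01 M pH 7.4 or pepsin-free SGF 0.05 M pH 1.5, duplicate wells, shaken 90 min at 300 rpm. Filtrates analysed by HPLC with photodiode-array detection against seven-point standards (1–200 µM).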

For series [2], the target named is T1, Prostaglandin G/H synthase 1 (Mus musculus) (UniProt P22437).
T1 sequence (whole entry): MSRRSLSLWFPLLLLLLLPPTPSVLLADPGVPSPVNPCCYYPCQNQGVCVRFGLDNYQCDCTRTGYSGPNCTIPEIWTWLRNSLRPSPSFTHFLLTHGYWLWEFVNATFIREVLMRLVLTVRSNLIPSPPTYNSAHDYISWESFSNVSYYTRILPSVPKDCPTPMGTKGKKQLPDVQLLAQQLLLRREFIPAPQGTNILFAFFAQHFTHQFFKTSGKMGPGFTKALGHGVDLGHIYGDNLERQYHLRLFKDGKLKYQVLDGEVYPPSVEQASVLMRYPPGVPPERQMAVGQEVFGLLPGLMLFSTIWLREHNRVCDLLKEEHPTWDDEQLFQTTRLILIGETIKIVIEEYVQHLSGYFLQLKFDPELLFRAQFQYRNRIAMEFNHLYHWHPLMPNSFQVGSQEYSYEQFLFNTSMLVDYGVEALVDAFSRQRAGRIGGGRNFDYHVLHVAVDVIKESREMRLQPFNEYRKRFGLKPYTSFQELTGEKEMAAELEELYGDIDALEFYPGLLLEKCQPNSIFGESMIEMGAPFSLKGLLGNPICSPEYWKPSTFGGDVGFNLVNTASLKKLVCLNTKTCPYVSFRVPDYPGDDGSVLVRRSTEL
Description: Inhibition of COX-1 in mouse J774 cells using arachidonic acid as substrate assessed as inhibition of prostaglandin E2 production at 10 uM preincubated for 15 mins followed by substrate addition measured after 30 mins by RIA. The format is cell-based. In outline:
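J774 murine macrophages pretreated 15 min with compound (10 µM; lower concentrations 0.01–1 µM where needed), then incubated 30 min at 37 °C with 15 µM arachidonic acid; supernatant PGE2 measured by RIA. Triplicate wells, mean of three experiments of percent inhibition versus control; IC50 by sigmoidal fit.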

In a further series the test system is Liver. Description: Induction of nitric oxide production in Wistar rat liver homogenate assessed as nitrite level at 1 mM after 1 to 150 mins. The format is functional, tissue-based.
A short description of series [3]: Clearance in Wistar rat at 10 mg/kg, iv by LC-MS/MS analysis. The format is ADME, organism-based. The arrangement: dose 10 mg/kg, route intravenous. Particulars: in vivo. The method in brief: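 Male Han Wistar rats, three per route, single 10 mg/kg/5 mL dose iv or po in 5% DMSO, 5% Cremophor EL, 0.1% Tween 80 in 150 mM phosphate buffer pH 7. Jugular-vein blood sampled, plasma methanol-precipitated, parent and hydroxy metabolite quantified by LC–MS/MS in positive ESI MRM mode (LLOQ 1–15 ng/mL).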

Series [4] can be described thus: Metabolic stability in Sprague-Dawley rat plasma assessed as compound remaining after 60 mins by LC-MS/MS analysis. Type of series: ADME, cell-free. Particulars: read-out: Stability. The method in brief: (§1)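 Compound (12 µL of 1 mM DMSO solution into 588 µL medium) incubated in PBS pH 7.4, pepsin-free SGF pH 1.5, or EDTA rat plasma. Aliquots taken at 0, 30, 60, 120 min and quenched with ice-cold acetonitrile containing internal standard; parent remaining as percent.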

Series [5] in a line: Stability of the compound in phosphate buffer saline assessed as compound remaining at pH 7.4 after 120 mins by LC-MS/MS analysis. The format is physicochemical. Particulars: read-out: Stability. The method in brief: as §1

In the case of `Cc1c(CC(=O)NCCO[N+](=O)[O-])cc(-c2ccc(S(C)(=O)=O)cc2)n1-c1ccc(F)cc1`, the solubility at 1.5 h in series [1] was 147 µM (≈ 69.9 µg/mL). The inhibition in series [2] amounted to 9%. The Activity with Liver stood at 27 µM. Moreover, the clearance in series [3] is 10 mL/min. The remaining at 1 h in series [4] is 100%. Besides, the remaining at 2 h in series [5] came out at 100%.
